Entries after “also recorded” stand apart in the source; their conditions may differ.
System: healthy subjects
Assay: Safety and tolerability
Format: in vivo, human
Conditions: for subjects with ADRs, percentage: SAD
Procedure, shortened: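 Randomized, double-blind, placebo-controlled (6:2, n = 8/cohort) single oral doses in healthy adults after ≥10 h fast, with sentinel pair observed 24 h first. TEAEs were graded by nature, incidence, severity, seriousness and outcome, coded in MedDRA 23.0. ADR: any AE whose causality to test compound could not be ruled out. Labs, vital signs, examinations and 12-lead ECGs were also monitored.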

[1] = SAD study, all subjects who received bersiporocin

O[C@H]1CCCN[C@@H]1CCCn1cnc2c(Cl)c(Cl)ccc21 [Bersiporocin]
ADRs, number of events (SAD single 100 mg capsule): 3 | Abdominal discomfort (ADR), subjects n (%) (SAD single 100 mg capsule): 0 | Abdominal distension (ADR), subjects n (%) (SAD single 100 mg capsule): 0 | Abdominal pain (ADR), subjects n (%) (SAD single 100 mg capsule): 0 | Abdominal pain upper (ADR), subjects n (%) (SAD single 100 mg capsule): 0 | Constipation (ADR), subjects n (%) (SAD single 100 mg capsule): 0 | Decreased appetite (ADR), subjects n (%) (SAD single 100 mg capsule): 0 | Diarrhea (ADR), subjects n (%) (SAD single 100 mg capsule): 0 | Dysgeusia (ADR), subjects n (%) (SAD single 100 mg capsule): 0 | Epigastric discomfort (ADR), subjects n (%) (SAD single 100 mg capsule): 0 | Gastroesophageal reflux disease (ADR), number of events (SAD single 100 mg capsule): 1 | Gastroesophageal reflux disease (ADR), subjects n (%) (SAD single 100 mg capsule): 1 (16.7) | Headache (ADR), subjects n (%) (SAD single 100 mg capsule): 0 | Hypersensitivity (ADR), subjects n (%) (SAD single 100 mg capsule): 0 | Hypotension (ADR), subjects n (%) (SAD single 100 mg capsule): 0 | Malaise (ADR), subjects n (%) (SAD single 100 mg capsule): 0 | Nausea (ADR), number of events (SAD single 100 mg capsule): 1 | Nausea (ADR), subjects n (%) (SAD single 100 mg capsule): 1 (16.7) | Neutropenia (ADR), number of events (SAD single 100 mg capsule): 1 | Neutropenia (ADR), subjects n (%) (SAD single 100 mg capsule): 1 (16.7) | Oropharyngeal pain (ADR), subjects n (%) (SAD single 100 mg capsule): 0 | Photosensitivity reaction (ADR), subjects n (%) (SAD single 100 mg capsule): 0 | Subjects with ADRs, n (%) (SAD single 100 mg capsule): 3 (50.0) | Tachycardia (ADR), subjects n (%) (SAD single 100 mg capsule): 0 | Vertigo (ADR), subjects n (%) (SAD single 100 mg capsule): 0 | Vomiting (ADR), subjects n (%) (SAD single 100 mg capsule): 0 | ADRs, number of events (SAD single 100 mg solution): 12 | Abdominal discomfort (ADR), subjects n (%) (SAD single 100 mg solution): 0 | Abdominal distension (ADR), subjects n (%) (SAD single 100 mg solution): 0 | Abdominal pain (ADR), subjects n (%) (SAD single 100 mg solution): 0 | Abdominal pain upper (ADR), subjects n (%) (SAD single 100 mg solution): 0 | Constipation (ADR), subjects n (%) (SAD single 100 mg solution): 0 | Decreased appetite (ADR), subjects n (%) (SAD single 100 mg solution): 0 | Diarrhea (ADR), subjects n (%) (SAD single 100 mg solution): 0 | Dysgeusia (ADR), number of events (SAD single 100 mg solution): 1 | Dysgeusia (ADR), subjects n (%) (SAD single 100 mg solution): 1 (16.7) | Epigastric discomfort (ADR), subjects n (%) (SAD single 100 mg solution): 0 | Gastroesophageal reflux disease (ADR), subjects n (%) (SAD single 100 mg solution): 0 | Headache (ADR), number of events (SAD single 100 mg solution): 2 | Headache (ADR), subjects n (%) (SAD single 100 mg solution): 2 (33.3) | Hypersensitivity (ADR), subjects n (%) (SAD single 100 mg solution): 0 | Hypotension (ADR), subjects n (%) (SAD single 100 mg solution): 0 | Malaise (ADR), subjects n (%) (SAD single 100 mg solution): 0 | Nausea (ADR), number of events (SAD single 100 mg solution): 5 | Nausea (ADR), subjects n (%) (SAD single 100 mg solution): 5 (83.3) | Neutropenia (ADR), subjects n (%) (SAD single 100 mg solution): 0 | Oropharyngeal pain (ADR), subjects n (%) (SAD single 100 mg solution): 0 | Photosensitivity reaction (ADR), subjects n (%) (SAD single 100 mg solution): 0 | Subjects with ADRs, n (%) (SAD single 100 mg solution): 5 (83.3) | Tachycardia (ADR), subjects n (%) (SAD single 100 mg solution): 0 | Vertigo (ADR), subjects n (%) (SAD single 100 mg solution): 0 | Vomiting (ADR), number of events (SAD single 100 mg solution): 4 | Vomiting (ADR), subjects n (%) (SAD single 100 mg solution): 4 (66.7) | ADRs, number of events (SAD single 300 mg capsule): 15 | Abdominal discomfort (ADR), subjects n (%) (SAD single 300 mg capsule): 0 | Abdominal distension (ADR), number of events (SAD single 300 mg capsule): 1 | Abdominal distension (ADR), subjects n (%) (SAD single 300 mg capsule): 1 (16.7) | Abdominal pain (ADR), number of events (SAD single 300 mg capsule): 2 | Abdominal pain (ADR), subjects n (%) (SAD single 300 mg capsule): 2 (33.3) | Abdominal pain upper (ADR), subjects n (%) (SAD single 300 mg capsule): 0 | Constipation (ADR), subjects n (%) (SAD single 300 mg capsule): 0 | Decreased appetite (ADR), number of events (SAD single 300 mg capsule): 1 | Decreased appetite (ADR), subjects n (%) (SAD single 300 mg capsule): 1 (16.7) | Diarrhea (ADR), number of events (SAD single 300 mg capsule): 2 | Diarrhea (ADR), subjects n (%) (SAD single 300 mg capsule): 2 (33.3) | Dysgeusia (ADR), subjects n (%) (SAD single 300 mg capsule): 0 | Epigastric discomfort (ADR), subjects n (%) (SAD single 300 mg capsule): 0 | Gastroesophageal reflux disease (ADR), subjects n (%) (SAD single 300 mg capsule): 0 | Headache (ADR), number of events (SAD single 300 mg capsule): 1 | Headache (ADR), subjects n (%) (SAD single 300 mg capsule): 1 (16.7) | Hypersensitivity (ADR), subjects n (%) (SAD single 300 mg capsule): 0 | Hypotension (ADR), subjects n (%) (SAD single 300 mg capsule): 0 | Malaise (ADR), number of events (SAD single 300 mg capsule): 1 | Malaise (ADR), subjects n (%) (SAD single 300 mg capsule): 1 (16.7) | Nausea (ADR), number of events (SAD single 300 mg capsule): 4 | Nausea (ADR), subjects n (%) (SAD single 300 mg capsule): 3 (50.0) | Neutropenia (ADR), subjects n (%) (SAD single 300 mg capsule): 0 | Oropharyngeal pain (ADR), subjects n (%) (SAD single 300 mg capsule): 0 | Photosensitivity reaction (ADR), subjects n (%) (SAD single 300 mg capsule): 0 | Subjects with ADRs, n (%) (SAD single 300 mg capsule): 4 (66.7) | Tachycardia (ADR), subjects n (%) (SAD single 300 mg capsule): 0 | Vertigo (ADR), subjects n (%) (SAD single 300 mg capsule): 0 | Vomiting (ADR), number of events (SAD single 300 mg capsule): 3 | Vomiting (ADR), subjects n (%) (SAD single 300 mg capsule): 3 (50.0) | ADRs, number of events (SAD single 500 mg tablet): 23 | Abdominal discomfort (ADR), subjects n (%) (SAD single 500 mg tablet): 0 | Abdominal distension (ADR), subjects n (%) (SAD single 500 mg tablet): 0 | Abdominal pain (ADR), number of events (SAD single 500 mg tablet): 1 | Abdominal pain (ADR), subjects n (%) (SAD single 500 mg tablet): 1 (16.7) | Abdominal pain upper (ADR), number of events (SAD single 500 mg tablet): 1 | Abdominal pain upper (ADR), subjects n (%) (SAD single 500 mg tablet): 1 (16.7) | Constipation (ADR), number of events (SAD single 500 mg tablet): 1 | Constipation (ADR), subjects n (%) (SAD single 500 mg tablet): 1 (16.7) | Decreased appetite (ADR), number of events (SAD single 500 mg tablet): 1 | Decreased appetite (ADR), subjects n (%) (SAD single 500 mg tablet): 1 (16.7) | Diarrhea (ADR), number of events (SAD single 500 mg tablet): 4 | Diarrhea (ADR), subjects n (%) (SAD single 500 mg tablet): 4 (66.7) | Dysgeusia (ADR), subjects n (%) (SAD single 500 mg tablet): 0 | Epigastric discomfort (ADR), number of events (SAD single 500 mg tablet): 1 | Epigastric discomfort (ADR), subjects n (%) (SAD single 500 mg tablet): 1 (16.7) | Gastroesophageal reflux disease (ADR), subjects n (%) (SAD single 500 mg tablet): 0 | Headache (ADR), number of events (SAD single 500 mg tablet): 2 | Headache (ADR), subjects n (%) (SAD single 500 mg tablet): 2 (33.3) | Hypersensitivity (ADR), number of events (SAD single 500 mg tablet): 1 | Hypersensitivity (ADR), subjects n (%) (SAD single 500 mg tablet): 1 (16.7) | Hypotension (ADR), number of events (SAD single 500 mg tablet): 1 | Hypotension (ADR), subjects n (%) (SAD single 500 mg tablet): 1 (16.7) | Malaise (ADR), subjects n (%) (SAD single 500 mg tablet): 0 | Nausea (ADR), number of events (SAD single 500 mg tablet): 5 | Nausea (ADR), subjects n (%) (SAD single 500 mg tablet): 5 (83.3) | Neutropenia (ADR), subjects n (%) (SAD single 500 mg tablet): 0 | Oropharyngeal pain (ADR), number of events (SAD single 500 mg tablet): 1 | Oropharyngeal pain (ADR), subjects n (%) (SAD single 500 mg tablet): 1 (16.7) | Photosensitivity reaction (ADR), subjects n (%) (SAD single 500 mg tablet): 0 | Subjects with ADRs, n (%) (SAD single 500 mg tablet): 6 (100) | Tachycardia (ADR), number of events (SAD single 500 mg tablet): 1 | Tachycardia (ADR), subjects n (%) (SAD single 500 mg tablet): 1 (16.7) | Vertigo (ADR), number of events (SAD single 500 mg tablet): 1 | Vertigo (ADR), subjects n (%) (SAD single 500 mg tablet): 1 (16.7) | Vomiting (ADR), number of events (SAD single 500 mg tablet): 2 | Vomiting (ADR), subjects n (%) (SAD single 500 mg tablet): 2 (33.3) | ADRs, number of events (SAD single 600 mg capsule): 15 | Abdominal discomfort (ADR), number of events (SAD single 600 mg capsule): 1 | Abdominal discomfort (ADR), subjects n (%) (SAD single 600 mg capsule): 1 (16.7) | Abdominal distension (ADR), subjects n (%) (SAD single 600 mg capsule): 0 | Abdominal pain (ADR), subjects n (%) (SAD single 600 mg capsule): 0 | Abdominal pain upper (ADR), subjects n (%) (SAD single 600 mg capsule): 0 | Constipation (ADR), subjects n (%) (SAD single 600 mg capsule): 0 | Decreased appetite (ADR), subjects n (%) (SAD single 600 mg capsule): 0 | Diarrhea (ADR), number of events (SAD single 600 mg capsule): 2 | Diarrhea (ADR), subjects n (%) (SAD single 600 mg capsule): 2 (33.3) | Dysgeusia (ADR), subjects n (%) (SAD single 600 mg capsule): 0 | Epigastric discomfort (ADR), subjects n (%) (SAD single 600 mg capsule): 0 | Gastroesophageal reflux disease (ADR), subjects n (%) (SAD single 600 mg capsule): 0 | Headache (ADR), number of events (SAD single 600 mg capsule): 1 | Headache (ADR), subjects n (%) (SAD single 600 mg capsule): 1 (16.7) | Hypersensitivity (ADR), subjects n (%) (SAD single 600 mg capsule): 0 | Hypotension (ADR), subjects n (%) (SAD single 600 mg capsule): 0 | Malaise (ADR), subjects n (%) (SAD single 600 mg capsule): 0 | Nausea (ADR), number of events (SAD single 600 mg capsule): 6 | Nausea (ADR), subjects n (%) (SAD single 600 mg capsule): 5 (83.3) | Neutropenia (ADR), subjects n (%) (SAD single 600 mg capsule): 0 | Oropharyngeal pain (ADR), subjects n (%) (SAD single 600 mg capsule): 0 | Photosensitivity reaction (ADR), number of events (SAD single 600 mg capsule): 1 | Photosensitivity reaction (ADR), subjects n (%) (SAD single 600 mg capsule): 1 (16.7) | Subjects with ADRs, n (%) (SAD single 600 mg capsule): 5 (83.3) | Tachycardia (ADR), subjects n (%) (SAD single 600 mg capsule): 0 | Vertigo (ADR), subjects n (%) (SAD single 600 mg capsule): 0 | Vomiting (ADR), number of events (SAD single 600 mg capsule): 4 | Vomiting (ADR), subjects n (%) (SAD single 600 mg capsule): 4 (66.7) | subjects with nausea and vomiting, percentage (SAD starting dose group (100 mg, 150 mL solution)): 83.3% | ADRs, number of events [1]: 68 | TEAEs, number of events [1]: 90 | subjects with TEAEs, number [1]: 23 | subjects with TEAEs, percentage [1]: 77% | subjects with ADRs, percentage (capsule group (after formulation change)): 50% | subjects with ADRs, percentage (solution group): 83% | severe, life‐threatening, or fatal ADRs (across the study (SAD and MAD)): no severe, life‐threatening, or fatal ADRs | severity of most ADRs (across the study (SAD and MAD)): mild in severity | severe or serious adverse events (single oral dose up to 600 mg and multiple oral doses up to 200 mg twice daily for 14 days): No severe or serious adverse events were observed; also recorded: No severe or serious AEs were observed
